# Screens deposited in PubChem BioAssay by Johns Hopkins Ion Channel Center.
# In the library only some 3.8% were active in any assay of this set; here they are far more common.
# KCNQ1 act: potentiators or activators of KCNQ1 channel, primary screen, cell-based, thallium flux, high-throughput | Potassium voltage-gated channel subfamily KQT member 1 (Homo sapiens), P51787 | CHO-K1 KCNQ1, thallium flux FluxOR fluorescence; hits give high values | B-score at 10 µM | hit rate 0.35% among 310,000;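 active = fluorescence ratio B-score, a plate-corrected score, at least three library SD, with initial intensity B-score within 5 SD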
#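 Medium – assay buffer, equal DMSO in all wells · Material – CHO-K1 cell line with stable KCNQ1 potassium channel expression · Signal – kinetic FluxOR thallium fluorescence, 10-s 1-Hz baseline, 110-s post-stimulus read · Compound – single concentration per compound, DMSO matched to controls · Schedule – 37 °C overnight plating, 90-min dark dye load, 20-min compound pretreatment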
# KCNK3 block: human KCNK3 channel inhibitors, primary screen, CHO cells, FluxOR thallium flux, B-score; Potassium channel subfamily K member 3 (Homo sapiens), O14649; FluxOR fluorescence; hits give low values; B-score at 10 µM; hit rate 0.84% among 340,000; AID 602410, 2012;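 active = B-score under library mean minus 4 SD, starting fluorescence ratio at most library mean plus 5 SD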;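 also: more negative B-score means stronger inhibition of thallium flux through KCNK3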
# hERG rescue: hERG rescue from dofetilide block, primary screen, cell-based, CHO-hERG, FluxOR thallium flux, dofetilide IC70; Voltage-gated inwardly rectifying potassium channel KCNH2 (Homo sapiens), Q12809; dofetilide IC70 present; activation (rescue from dofetilide block), less the hit threshold, % at 10 µM; hit rate 0.51% among 310,000; AID 1511, 2009;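 active = activation above the mean of controls blocked by dofetilide plus 5 SD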;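 also: thallium influx through hERG after potassium depolarization seen as dye fluorescence rise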
# KCNQ1 inh: inhibitors of human KCNQ1 channel, primary screen, cell-based, thallium flux, high-throughput. Potassium voltage-gated channel subfamily KQT member 1 (Homo sapiens), P51787. CHO-K1 KCNQ1, FluxOR thallium flux fluorescence; hits give high values. B-score at 10 µM. hit rate 1.3% among 310,000. AID 2642, 2010;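 active = compounds whose thallium flux B-score, printed positive for inhibition, exceeds three library SD while starting fluorescence stays within three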;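 also: channel opened by potassium depolarization with thallium stimulus after 20 min compound exposure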
# Kir21 block: inhibitors of mouse Kir2.1 inward-rectifier potassium channel | Inward rectifier potassium channel 2 (Mus musculus), P35561 | HEK293-Kir2.1, FluxOR thallium flux fluorescence; hits give low values | B-score at 10 µM | hit rate 0.85% among 310,000 | AID 1672, 2009;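 active = fluorescence ratio B-score at or below minus 3 SD of library scores, with starting-brightness B-score within 2 SD, cut at about -4.2 in these data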;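 also: channel flux triggered by added potassium and thallium sulfate stimulus; B-score of peak minus minimum fluorescence over baseline after thallium stimulus; more negative B-score means stronger Kir2.1 block with less thallium influx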
# KCNK9 block: KCNK9 potassium channel inhibitors, primary screen, HEK293 cells, thallium flux; Potassium channel subfamily K member 9 (Homo sapiens), Q9NPC2; FluxOR thallium flux fluorescence; hits give low values; B-score at 10 µM; hit rate 1.2% among 310,000; AID 488922, 2010;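 active = ratio B-score over 3 SD below the library mean, with starting fluorescence within 5 SD of its mean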;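 also: negative B-score means less thallium flux so channel inhibition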
# Target sequence (Q9NPC2 whole entry, looked up): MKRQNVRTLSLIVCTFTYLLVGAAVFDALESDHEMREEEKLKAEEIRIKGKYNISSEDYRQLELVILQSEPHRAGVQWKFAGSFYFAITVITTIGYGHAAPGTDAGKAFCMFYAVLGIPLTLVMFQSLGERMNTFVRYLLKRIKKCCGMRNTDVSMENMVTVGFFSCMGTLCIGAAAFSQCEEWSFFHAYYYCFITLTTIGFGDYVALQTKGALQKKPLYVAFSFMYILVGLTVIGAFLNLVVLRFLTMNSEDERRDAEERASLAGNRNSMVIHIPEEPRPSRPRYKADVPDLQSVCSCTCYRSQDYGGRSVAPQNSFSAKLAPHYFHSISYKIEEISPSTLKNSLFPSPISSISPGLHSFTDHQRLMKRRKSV
# KCNK9 block conf: KCNK9 potassium channel inhibitors, confirmation, HEK293 cells, thallium flux, duplicate | inhibition, % at 10 µM | AID 492992, 2010 | hit rate 43% among 4,900 | shares compounds with KCNK9 block | FluxOR thallium flux fluorescence;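 active = thallium signal inhibited by more than 5 SD of the compound-free buffer control wells, on both duplicate plates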;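 also: 0% = assay buffer control wells without compound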
# Kir2-1 spec: mouse Kir2.1 channel inhibition, confirmation, selectivity assay for KCNK9 modulator project, cell-based, HEK293, thallium flux; shares compounds with KCNK9 block; Kir2.1 cells, FluxOR thallium flux fluorescence; inhibition, % at 10 µM; hit rate 4% among 4,900;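 active = thallium signal drop more than 5 SD beyond the mean of the no-compound control wells, seen in both duplicate plates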;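 also: signal is fluorescence rise after thallium addition divided by baseline fluorescence; plate controls were assay buffer only for no effect and full block by chlorpromazine control for full effect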
# HEK293 Tl ctr: thallium flux in non-induced HEK293 cells, confirmation, counter-screen for KCNK9 inhibitor project, cell-based, second counter screen, non-induced KCNK9-HEK293 | shares compounds with KCNK9 block | FluxOR thallium flux | inhibition, % at 10 µM | hit rate 40% among 4,900 | AID 492997, 2010;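 active = thallium signal drop beyond 5 SD of the untreated control mean, on both duplicate plates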;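 also: plate controls were buffer only IC0 wells for no effect and SID17386958 at its maximal inhibitory level for full effect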
# The depositor's hits bear a star; i = inactive; nt = no result given.
SMILES,KCNQ1 act,KCNK3 block,hERG rescue,KCNQ1 inh,Kir21 block,KCNK9 block,KCNK9 block conf,Kir2-1 spec,HEK293 Tl ctr
COc1ccc(C2CC(C)(c3ccc(OC)cc3)Nc3ccccc3N2)cc1 (configuration not stated),i,i,-5,i,1.1,i,nt,nt,nt
O=C(Nc1ccccc1)c1ccc(S(=O)(=O)NCc2ccco2)cc1,i,i,-7,i,-0.04,i,nt,nt,nt
Nc1nc(C2CCOCC2)cs1,i,i,-10,i,-0.08,i,nt,nt,nt
CCOC(=O)c1oc2ccccc2c1NC(=O)c1ccccc1OC,i,i,-16,i,-0.02,-8.9*,34%*,i,i
COc1ccc(-c2nnc(SC(C(=O)c3c[nH]c4ccccc34)c3ccccc3)n2N)cc1OC (configuration not stated),i,i,-5,i,0.15,i,nt,nt,nt
O=C(NCc1ccco1)c1cccc(S(=O)(=O)N2CCc3ccccc32)c1,i,i,-7,i,-0.7,i,nt,nt,nt
CC1CCCN(C(=O)N2c3ccccc3Sc3ccccc32)C1 (configuration not stated),i,i,-11,i,0.63,-11*,52%*,i,44%*
O=C(COc1ccc(Cl)cc1)N(Cc1ccccc1)c1nc(-c2ccccc2)cs1,i,i,-13,i,-2.4,i,nt,nt,nt
CC1CN(S(=O)(=O)c2ccc(C(=O)Nc3nnc(-c4ccccn4)o3)cc2)CC(C)O1 (configuration not stated),i,i,-8,i,-0.18,i,nt,nt,nt
Cc1nc(-c2ccccc2)sc1C(=O)Nc1ccc(S(N)(=O)=O)cc1,i,i,-2,i,0.91,i,nt,nt,nt
CCOC(=O)c1ccc(N2C(=O)c3n[nH]c(-c4ccco4)c3C2c2cccc([N+](=O)[O-])c2)cc1 (configuration not stated),i,i,-8,i,2.4,-9.4*,64%*,i,30%*
O=C(O)c1ccccc1C(=O)N1N=C(c2ccccc2)CC1c1ccccc1O (configuration not stated),i,i,-10,i,0.02,-8.3*,42%*,i,i
CCCCc1ccc(-c2ccc(Br)cc2)nc1,i,i,-6,i,-1.6,i,i,i,i
Cc1cccc(CN2C(=O)[C@@H]3Cc4c([nH]c5ccccc45)C(C)(C)N3C2=O)c1,i,i,-8,i,-0.34,i,i,i,i
CC(C)c1nnc(NC(=O)Cc2ccccc2[N+](=O)[O-])s1,i,i,-11,i,-2.5,i,nt,nt,nt
CCNC(=O)CSC1=N/C(=C\c2ccc(O)c(OCC)c2)C(=O)N1c1ccc(OC(F)F)cc1,i,i,-10,i,-0.2,i,nt,nt,nt
OCCC1CN(Cc2cnc(-c3ccccc3)s2)CCN1Cc1ccccc1 (configuration not stated),i,i,-10,i,0.1,i,nt,nt,nt
C=CCNc1nc(SC)nc2ccsc12,i,i,-7,i,1.3,i,nt,nt,nt
COc1ccc(C(=O)OC(C(=O)c2ccc(C)cc2)c2ccccc2)cc1 (configuration not stated),i,i,-11,i,-0.92,-15*,65%*,i,32%*
CCOc1cc(/C=N/NC(=O)COc2ccc(Cl)cc2)ccc1OS(=O)(=O)c1ccccc1,i,i,-16,i,-0.53,i,nt,nt,nt
Cc1ccc(C)c2[nH]c(=O)c(CCNC(=O)c3ccc(S(=O)(=O)N4CCCC4)cc3)cc12,i,i,-8,i,-0.56,i,nt,nt,nt
COc1ccc(CCN(C)C(=O)CCNC(=O)c2ccc(Br)cc2)cc1OC,i,i,-5,i,0.12,i,nt,nt,nt
CCOC(=O)c1sc(N(Cc2ccccc2)C(=O)CSc2ncn[nH]2)nc1C,i,i,-6,i,-0.09,i,nt,nt,nt
CCCCCC(CC(=O)NO)C(=O)NC(C(=O)N1CCCC1CO)C(C)C (configuration not stated),nt,i,nt,nt,nt,nt,nt,nt,nt
CCCCNC(=O)c1sc(=S)n2c1[nH]c(=O)c1ccccc12,i,i,-31,i,-2.1,i,nt,nt,nt
SMILES,KCNQ1 act,KCNK3 block,hERG rescue,KCNQ1 inh,Kir21 block,KCNK9 block,KCNK9 block conf,Kir2-1 spec,HEK293 Tl ctr
CC1(NC(=O)c2cccc(S(=O)(=O)N3CCN(c4ccccc4)CC3)c2)CCS(=O)(=O)C1 (configuration not stated),i,i,-10,i,-0.85,i,nt,nt,nt
CN1CCN(c2ccc(CNC(=O)c3ccco3)cc2)CC1,i,i,-11,i,0.87,i,nt,nt,nt
O=S(=O)(Nc1ncnc2scc(-c3ccc(F)cc3)c12)c1cc(F)ccc1F,i,i,-19,6*,-0.03,i,i,i,i
COCCn1c(SCC(=O)NN2C(=O)NC(C)(c3ccccc3)C2=O)nnc1-c1ccncc1 (configuration not stated),nt,i,nt,nt,nt,nt,nt,nt,nt
C=CCn1c(SCc2cc(C(C)=O)ccc2OCC)nc2ccccc2c1=O,i,i,-6,i,1.2,-13*,66%*,i,43%*
Oc1c(C(Nc2nc3ccccc3s2)c2ccco2)ccc2cccnc12 (configuration not stated),i,i,-4,i,-0.9,i,nt,nt,nt
CCCCN(CCCC)CCNC(=O)CN1C(=O)COc2ccc(S(=O)(=O)N3CCC(C)CC3)cc21,i,i,-6,i,-1.9,i,nt,nt,nt
